In the RNAGym collection of RNA variant scans (doi:10.1038/s41586-018-0170-7):

B1: tRNA (parent)
chain: GUUCCGUUGGCGUAAUGGUAACGCGUCUCCCUCCUAAGGAGAAGACUGCGGGUUCGAGUCCCGUACGGAACG

Variants of: B1
Test: yeast fitness, log relative to wild type (ln ratio); higher = fitter; tRNA-Arg(CCU), competitive growth, 37 C, 1 M NaCl
Outline: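 Two independent transformations put a combinatorial tRNA-Arg(CCU) variant library on a HIS3 centromeric plasmid into BY4742 lacking the chromosomal gene. Pools were grown in SC-HIS at 30 °C for 4 generations, then in SC-HIS 1M NaCl at 37 °C for ~6.5 generations (~26.5 h), with three outputs taken per input. Fitness compares a genotype's generations with the wild type's as a natural log ratio. Those generations are OD-scaled log2 output/input frequencies, inverse-variance weighted across replicates, from 125 bp paired-end Illumina counts.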

Row | Variant | yeast fitness (ln)
1 | G6A C27U A43C C66U A70U | -0.169
2 | G1A U2G G6U C27U A69G A70G C71U | -0.448
3 | U2C G6A C66U A69G A70U | -0.222
4 | U2G G6A C27U A43C C66U | -0.113
5 | U2C C27U A43C C46U C66A A70G C71U | -0.105
6 | G1A G6U C66U A70U | -0.154
7 | G1A G6U C27U C46U C66A A70U | -0.249
8 | C27U C46U A70U | -0.0227
9 | G1A U2G G6A C27U A69G A70G | -0.428
10 | U2G C27U A43C C46U C66A C71U | -0.182
11 | G1A G6U C27U C46U A70G | -0.191
12 | G1A G6A C27U C46U C66U A70U C71U | -0.478
13 | G1A U2C G6A C46U C66U | -0.16
14 | U2G A43C C46U C66A A69G C71U | -0.302
15 | G1A A43C C46U C66A A70G C71U | -0.191
16 | U2G G6A C46U A69G | -0.183
17 | U2C C27U A43C C46U C66U A70U C71U | -0.324
18 | G1A G6U C27U A43C C66U A70G C71U | -0.415
19 | G1A U2C C27U C66U | -0.191
20 | U2C G6U A43C C66A | -0.135
21 | U2G G6A C46U C66U A70U C71U | -0.0272

Row | Variant | yeast fitness (ln)
22 | U2C A43C C46U A69G | -0.182
23 | G1A G6A C27U C66U | -0.283
24 | G1A G6U C46U C66A C71U | 0.0017
25 | G1A U2G G6A A43C C46U A70U C71U | -0.14
26 | G1A U2G G6U A43C C46U C66U A69G C71U | -0.393
27 | U2C C46U A69G C71U | -0.131
28 | G1A U2G G6A C27U A43C C46U C66U A69G A70G | -0.34
29 | G1A C46U C66A A70G C71U | -0.11
30 | G6U C27U A69G A70U C71U | -0.513
31 | U2C A43C A70G | -0.00562
32 | U2G G6A A43C C46U | -0.0442
33 | G1A U2C C27U A43C C46U A70G | -0.0342
34 | G1A G6U C46U C66U A69G A70U C71U | -0.441
35 | U2C G6U A43C C46U A69G A70U C71U | -0.393
36 | U2G G6U C27U C66A A70U C71U | -0.275
37 | G1A U2C C46U C66U A70U | -0.0818
38 | C27U A43C C46U A69G A70U C71U | -0.317
39 | C27U C46U C66A A70G | -0.0605
40 | A43C C46U C66U A70U C71U | -0.211
41 | U2G G6U C46U C66U | -0.131
42 | G1A U2C G6U C27U C66U A70G C71U | -0.496

Row | Variant | yeast fitness (ln)
43 | G1A U2G G6U C27U A43C C66U A69G A70U | -0.611
44 | C27U A43C C46U C66U A69G | -0.204
45 | C46U A69G A70G | -0.0172
46 | G1A U2C G6U C46U C66U A69G A70G C71U | -0.0644
47 | G1A C27U A43C C46U A70U | -0.203
48 | U2C G6A A43C C46U A70G | -0.0922
49 | U2C G6A A43C C46U A69G A70G | -0.241
50 | G6A C27U C66U A69G A70U C71U | -0.462
51 | G1A G6U C66U | -0.126
52 | U2G G6A C27U A69G A70G | -0.193
53 | U2G G6A C27U C46U C66A C71U | -0.213
54 | U2G G6U C46U C66U A70U | -0.0168
55 | U2G G6U C27U C66U A69G C71U | -0.427
56 | G1A U2C A43C C46U A70G | -0.00269
57 | G6U C27U A43C C66A A69G A70G C71U | -0.338
58 | G1A C27U A43C C66U A70U C71U | -0.51
59 | G1A U2G G6U C27U C46U C66U A69G A70G | -0.308
60 | G1A U2G G6U C66U A69G C71U | -0.375
61 | U2G G6U A43C C46U C66U A70U C71U | -0.22
62 | G1A U2C G6A A70U | -0.0459
63 | G1A U2C C27U A43C A70G C71U | -0.0249

Row | Variant | yeast fitness (ln)
64 | G1A U2G C27U C66U A69G A70G | -0.26
65 | G1A G6A C46U A70U C71U | -0.0983
66 | U2G G6U A43C C66U A69G A70G | -0.323
67 | U2C A43C C46U C66A | 0.0909
68 | U2C C27U A43C C46U C66A A69G A70U | -0.263
69 | G1A A43C C66U A69G A70U | -0.373
70 | U2C G6U A43C A69G A70G | -0.143
71 | G1A | -0.0233
72 | U2C C27U C71U | -0.273
73 | G1A U2C C27U A43C C66U A70U | -0.179
74 | U2C G6U C66A A69G A70G C71U | -0.00896
75 | U2G G6A C27U C46U C66A A69G C71U | -0.325
76 | C46U | 0.0114
77 | U2G G6U A43C C46U C66U A69G C71U | -0.487
78 | G1A G6A C27U A43C C46U A69G A70G C71U | -0.374
79 | G1A U2G G6A C27U A43C A69G A70G C71U | -0.354
80 | U2C C27U C46U C66A A70U | -0.0366
81 | G1A G6A C46U C66A C71U | -0.258
82 | G1A U2G A43C C66A A70G C71U | -0.333
83 | G6U C27U C46U C66U A69G C71U | -0.543
